Assays:
[1] = Cytotoxicity in Vero cells; assay type: cell-based; details: African green monkey
Outline: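 Vero cells were seeded at 1 × 10^5 cells/well and grown for 48 h. They were then exposed for 72 h to twofold serial dilutions of test compound (5–600 μg/mL or μM). MTT was added for 4 h at 37 °C, and formazan was dissolved in 0.04 M HCl–isopropanol. Absorbance was read at 540 nm minus 655 nm background. CC50 came from regression analysis; experiments were run three times.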

PEDV SM98 strain [2] = test: Simultaneous-treatment antiviral assay; assay type: cell-based, porcine epidemic diarrhea virus; details: for selectivity ratio at 72 h: African green monkey, Vero cells infected with PEDV SM98 strain; for IC50: Porcine epidemic diarrhea virus, Vero, read-out: Simultaneous-treatment IC50
Outline: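 Test compound at various concentrations was premixed with PEDV SM98 (MOI 0.01) for 1 h at 4 °C. The mixture was put on near-confluent Vero monolayers (1 × 10^5 cells/well) for 1 h with occasional rocking, then replaced with fresh medium; triplicate wells. After 72 h, MTT was read (4 h, 37 °C; A540 minus 655 nm). IC50 came from regression analysis, and SI = CC50/IC50.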

PEDV SM98 strain [3] = test: Post-treatment antiviral assay; assay type: cell-based, porcine epidemic diarrhea virus; details: for IC50: Porcine epidemic diarrhea virus, Vero, read-out: Post-treatment IC50
Outline: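 Near-confluent Vero monolayers (1 × 10^5 cells/well) were infected with PEDV SM98 at MOI 0.01 for 1 h with occasional rocking. Inoculum was replaced by EMEM containing test compound (1–200 μM), in triplicate. After 72 h, viability was read by MTT (4 h, 37 °C; A540 minus 655 nm). IC50 came from regression analysis, and SI = CC50/IC50.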

PEDV (SM98 strain) [4] = test: Hemagglutination inhibition; assay type: cell-based, porcine epidemic diarrhea virus; details: 4 HAU PEDV, rabbit RBCs, 1 h room temperature
Outline: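 PEDV at 4 HAU was mixed with an equal volume of twofold serial dilutions of test compound in PBS (pH 7.4), with PBS alone as negative control, for 1 h at 4 °C. The mixture was combined with an equal volume of 1% rabbit RBC suspension and incubated 1 h at room temperature. Experiments were run three times.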

PEDV [5] = test: Quantitative real-time RT-PCR of intracellular viral RNA; assay type: cell-based, porcine epidemic diarrhea virus
PEDV [6] = test: Western blot of viral spike; assay type: cell-based, porcine epidemic diarrhea virus
Outline: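 Vero cells at about 90% confluence were infected with PEDV at MOI 0.01 for 1 h, then cultured with 30 μM test compound or 0.5% DMSO. Cells were harvested at 6, 12, 18 and 24 h and lysed, and proteins were separated on Bis–Tris gels and blotted to nitrocellulose. Blots were probed with anti-S antibody (12 h, 4 °C) and HRP secondary, then developed by chemiluminescence; GAPDH served as loading control.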

PEDV (SM98 strain) [7] = test: Confocal immunofluorescence imaging of PEDV-infected Vero cells; assay type: cell-based, porcine epidemic diarrhea virus; details: 30 μM, 24 h

Row | IC50 (PEDV SM98 strain [2]) | IC50 (PEDV SM98 strain [3]) | SMILES | CC50 at 72 h [1] | selectivity ratio at 72 h (PEDV SM98 strain [2]) | selectivity ratio at 72 h (PEDV SM98 strain [3]; African green monkey, Vero cells infected with PEDV SM98 strain) | Minimum concentration that completely inhibited viral hemagglutination (PEDV (SM98 strain) [4]; listed as dieckol (5)) | Viral RNA levels, early stage (PEDV [5]; 30 μM, 6 and 12 h after infection) | Viral RNA levels, late stage (PEDV [5]; 30 μM, 18 and 24 h after infection, vs untreated/infected cells (0.5% DMSO)) | Viral RNA levels relative to vehicle-treated cells (PEDV [5]; 50 μM, 24 h after infection, ORF3 gene normalized to GAPDH) | Effect on viral RNA levels (PEDV [5]; 5–50 μM, 24 h after infection) | Synthesis of viral proteins, late stage (PEDV [6]; 30 μM, 18 and 24 h) | Synthesis of viral proteins (S protein) (PEDV [6]; 5–50 μM, 24 h post-infection) | Number of fluorescence-positive, PEDV-infected cells (PEDV (SM98 strain) [7]) | Minimum concentration that completely inhibited viral hemagglutination (PEDV (SM98 strain) [4]; listed as eckol (2)) | Simultaneous-treatment IC50 (PEDV SM98 strain [2]; mixed with virus 0.01 MOI 1 h at 4 °C, Vero cells, 72 h)
1 | 16.6 ± 3 µM | 14.6 ± 1.3 µM | Oc1cc(O)cc(Oc2c(O)cc(O)c3c2Oc2c(O)cc(Oc4c(O)cc(Oc5c(O)cc(O)c6c5Oc5c(O)cc(O)cc5O6)cc4O)cc2O3)c1 [Compound 5, dieckol] | 490.6 ± 1.6 µM | 29.5 | 33.6 | 3.8 to 5.4 µM | largely unchanged | markedly decreased | 30–40% | significantly reduced viral RNA levels in dose-dependent manner | strongly inhibited | inhibited the synthesis of viral proteins | reduced the number of fluorescence-positive, PEDV-infected cells |  | 
2 | 22.5 ± 2.2 µM | > 200 µM | Oc1cc(O)cc(Oc2c(O)cc(O)c3c2Oc2c(O)cc(O)cc2O3)c1 [Compound 2, eckol] | 388.3 ± 2.6 µM | 17.2 |  |  |  |  |  |  |  |  |  | 3.8 to 5.4 µM | 
3 | > 200 µM | > 200 µM | Oc1cc(O)cc(O)c1 [Compound 1, phloroglucinol] | 374 ± 4 µM |  |  |  |  |  |  |  |  |  |  |  | did not show significant inhibitory effects

Reference: publication PMC7127107 (Bioorganic & Medicinal Chemistry, 2013)
